One series has as its system Escherichia coli. Kind of series: Antimicrobial activity against Escherichia coli ATCC 25922 assessed as inhibition of microbial growth at 50 ug/ml. The class given is functional, organism-based. The method, boiled down:
(§1)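 Single-dose growth-inhibition test at 50 μg/mL. Stock culture (50 μL) went into 10 mL tryptic soy broth and was shaken overnight at 37 °C; X. axonopodis was grown at 30 °C instead. OD was read at 625 nm and cells were adjusted to about 5 × 10^5 CFU per 100 μL well. Compound was added to a 100 μL final volume and plates were incubated overnight.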

The test system of series [1] is Burkholderia vietnamiensis. Kind of series: Antimicrobial activity against Burkholderia vietnamiensis ATCC BAA-248 assessed as inhibition of microbial growth at 50 ug/ml. The class given is functional. The method, boiled down:
as §1

Another series concerns Pseudomonas aeruginosa. Kind of series: Antimicrobial activity against Pseudomonas aeruginosa ATCC 27853 assessed as inhibition of microbial growth at 50 ug/ml. The class given is functional, organism-based. The method, boiled down:
as §1

For a further series, the system named is Firmicutes. Kind of series: Antimicrobial activity against Firmicutes K940. Format: functional. The note with it: Bacillota. The method in brief:
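Growth-inhibition assay against the inducing Actinobacteria (E906) and Firmicutes (K940) coculture isolates. Dose-response testing gave the MIC values. Bacteria were grown overnight in tryptic soy broth with shaking and read by OD at 625 nm. Wells were adjusted to about 5 × 10^5 CFU per 100 μL, compound was added to a 100 μL final volume, and plates were incubated overnight.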

Series [2] relates to Mycobacterium tuberculosis. Kind of series: Antimicrobial activity against Mycobacterium tuberculosis H37Rv assessed as inhibition of microbial growth at 50 ug/ml. Format: functional, organism-based.
The next series relates to Enterococcus faecalis. Kind of series: Antimicrobial activity against Enterococcus faecalis ATCC 29212 assessed as inhibition of microbial growth at 50 ug/ml. Format: functional, organism-based.
Series [3] in a line: Retention time of the compound by HPLC method. The class given is physicochemical.
In a further series the test system is Yersinia pestis. Kind of series: Antimicrobial activity against Yersinia pestis A1122 assessed as inhibition of microbial growth at 50 ug/ml. The class given is functional, organism-based.
A further series deals with Brucella neotomae. Kind of series: Antimicrobial activity against Brucella neotomae ATCC 23459 assessed as inhibition of microbial growth at 50 ug/ml. Format: functional. The method, boiled down: as §1
For another series, the system named is Xanthomonas axonopodis. Kind of series: Antimicrobial activity against Xanthomonas axonopodis ATCC 8718 assessed as inhibition of microbial growth at 50 ug/ml. Format: functional, organism-based. The method in brief: as §1

Values after ≈ are worked out from the molar mass of the structure shown. Active and inactive are the calls of the source.

As usually defined, the MIC is the smallest concentration in the dilution series that meets the test's criterion for growth inhibition. A lower MIC goes with greater potency. Turning to `Cc1cc(O)c2c3c4c(cc(O)c13)C(C)(C)C(=O)c1c(O)cc(O)c(c1-4)C2=O` [HELIOMYCIN], the inhibition entry (in the series with Escherichia coli; in series [1]; in the series with Pseudomonas aeruginosa; in series [2]; in the series on Enterococcus faecalis; with Yersinia pestis) was “inactive” throughout. Also, the inhibition result with Brucella neotomae and in the series with Xanthomonas axonopodis was “inactive” each time. The compound also displayed an MIC with Firmicutes of 0.25 µg/mL (≈ 0.664 µM). In series [3], this compound returned a Retention_time of 17.9 min.
